Laboratory results: ChEMBL document CHEMBL1208778, “Synthesis and anti-cancer activity of chalcone linked imidazolones” (2010)
Calls of active or inactive are those of the source. No cut-off for these calls is given here.

Key:
[1] = Growth inhibition of human RPMI8266 cells; assay type: functional
Method in brief: (§1)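 Five-dose testing was run within the NCI (Bethesda) in vitro Anticancer Screen Program on a panel of 53 human tumour cell lines from nine cancer types. Growth inhibition is reported as GI50.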

[2] = system: K562; assay: Growth inhibition of human K562 cells; assay type: functional; method in brief: as §1
[3] = system: A549; assay: Growth inhibition of human A549 cells; assay type: functional; method in brief: as §1
[4] = system: EKVX; assay: Growth inhibition of human EKVX cells; assay type: functional; method in brief: as §1
[5] = system: HOP-62; assay: Growth inhibition of human HOP62 cells; assay type: functional; method in brief: as §1
[6] = system: HOP-92; assay: Growth inhibition of human HOP92 cells; assay type: functional; method in brief: as §1
[7] = system: NCI-H226; assay: Growth inhibition of human NCI-H226 cells; assay type: functional; method in brief: as §1
[8] = system: NCI-H23; assay: Growth inhibition of human NCI-H23 cells; assay type: functional; method in brief: as §1
[9] = system: NCI-H322M; assay: Growth inhibition of human NCI-H322M cells; assay type: functional; method in brief: as §1
[10] = system: NCI-H460; assay: Growth inhibition of human NCI-H460 cells; assay type: functional; method in brief: as §1
[11] = system: NCI-H522; assay: Growth inhibition of human NCI-H522 cells; assay type: functional; method in brief: as §1
[12] = system: COLO 205; assay: Growth inhibition of human COLO205 cells; assay type: functional; method in brief: as §1
[13] = system: HCC 2998; assay: Growth inhibition of human HCC2998 cells; assay type: functional; method in brief: as §1
[14] = system: HCT-116; assay: Growth inhibition of human HCT116 cells; assay type: functional; method in brief: as §1
[15] = system: HCT-15; assay: Growth inhibition of human HCT15 cells; assay type: functional; method in brief: as §1
[16] = system: HT-29; assay: Growth inhibition of human HT-29 cells; assay type: functional; method in brief: as §1
[17] = system: KM12; assay: Growth inhibition of human KM12 cells; assay type: functional; method in brief: as §1
[18] = system: SW-620; assay: Growth inhibition of human SW620 cells; assay type: functional
Method in brief: (§2)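 Compounds that passed a preliminary screen were tested at five doses in the NCI (Bethesda) in vitro Anticancer Screen Program against a 53-line human tumour panel spanning leukemia, lung, colon, CNS, melanoma, ovarian, renal, prostate and breast. Growth inhibition is reported as GI50.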

[19] = system: SF-268; assay: Growth inhibition of human SF268 cells; assay type: functional; method in brief: as §1
[20] = system: SF-295; assay: Growth inhibition of human SF295 cells; assay type: functional; method in brief: as §1
[21] = system: SF-539; assay: Growth inhibition of human SF539 cells; assay type: functional; method in brief: as §1
[22] = system: SNB-19; assay: Growth inhibition of human SNB19 cells; assay type: functional; method in brief: as §2
[23] = system: SNB-75; assay: Growth inhibition of human SNB75 cells; assay type: functional; method in brief: as §2
[24] = system: U-251; assay: Growth inhibition of human U251 cells; assay type: functional; method in brief: as §2
[25] = system: A498; assay: Growth inhibition of human A498 cells; assay type: functional; method in brief: as §1
[26] = system: 786-0; assay: Growth inhibition of human 786-0 cells; assay type: functional; method in brief: as §1
[27] = system: ACHN; assay: Growth inhibition of human ACHN cells; assay type: functional; method in brief: as §1
[28] = system: CAKI-1; assay: Growth inhibition of human Caki1 cells; assay type: functional; method in brief: as §1
[29] = system: RXF 393; assay: Growth inhibition of human RXF393 cells; assay type: functional; method in brief: as §1
[30] = system: SN12C; assay: Growth inhibition of human SN12C cells; assay type: functional; method in brief: as §2
[31] = system: TK-10; assay: Growth inhibition of human TK10 cells; assay type: functional; method in brief: as §2
[32] = system: UO-31; assay: Growth inhibition of human UO31 cells; assay type: functional; method in brief: as §2
[33] = system: PC-3; assay: Growth inhibition of human PC3 cells; assay type: functional; method in brief: as §1
[34] = system: OVCAR-3; assay: Growth inhibition of human OVCAR-3 cells; assay type: functional; method in brief: as §1
[35] = system: OVCAR-4; assay: Growth inhibition of human OVCAR4 cells; assay type: functional; method in brief: as §1
[36] = system: OVCAR-5; assay: Growth inhibition of human OVCAR5 cells; assay type: functional; method in brief: as §1
[37] = system: OVCAR-8; assay: Growth inhibition of human OVCAR8 cells; assay type: functional; method in brief: as §1
[38] = system: NCI/ADR-RES; assay: Growth inhibition of human NCI/ADR-RES cells; assay type: functional; method in brief: as §1
[39] = system: SK-OV-3; assay: Growth inhibition of human SKOV3 cells; assay type: functional; method in brief: as §2
[40] = system: MCF7; assay: Growth inhibition of human MCF7 cells; assay type: functional; method in brief: as §1
[41] = system: MDA-MB-231; assay: Growth inhibition of human MDA-MB-231 cells; assay type: functional; method in brief: as §1
[42] = Growth inhibition of human Hs 578T cells; assay type: functional; method in brief: as §1
[43] = system: BT-549; assay: Growth inhibition of human BT549 cells; assay type: functional; method in brief: as §1
[44] = system: T47D; assay: Growth inhibition of human T47D cells; assay type: functional; method in brief: as §2
[45] = system: LOX IMVI; assay: Growth inhibition of human LOXIMVI cells; assay type: functional; method in brief: as §1
[46] = system: Malme-3M; assay: Growth inhibition of human MALME-3M cells; assay type: functional; method in brief: as §1
[47] = system: M14; assay: Growth inhibition of human M14 cells; assay type: functional; method in brief: as §1
[48] = system: MDA-MB-435; assay: Growth inhibition of human MDA-MB-435 cells; assay type: functional; method in brief: as §1
[49] = system: SK-MEL-2; assay: Growth inhibition of human SK-MEL-2 cells; assay type: functional; method in brief: as §1
[50] = system: SK-MEL-28; assay: Growth inhibition of human SK-MEL-28 cells; assay type: functional; method in brief: as §1
[51] = system: SK-MEL-5; assay: Growth inhibition of human SK-MEL-5 cells; assay type: functional; method in brief: as §1
[52] = system: UACC-257; assay: Growth inhibition of human UACC257 cells; assay type: functional; method in brief: as §2
[53] = system: UACC-62; assay: Growth inhibition of human UACC62 cells; assay type: functional; method in brief: as §2
[54] = system: MCF7; assay: Cell cycle arrest in human MCF7 cells assessed as accumulation at G0 phase at 10 uM after 24 hrs by FACS analysis; assay type: functional
Method in brief: (§3)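 MCF-7 breast carcinoma cells were exposed to 10 µM test compound for 24 h, with DMSO as the vehicle control. Cell-cycle distribution was read by FACS as the percentage of cells in G0, G1, S and G2/M.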

[55] = system: MCF7; assay: Cell cycle arrest in human MCF7 cells assessed as accumulation at G1 phase at 10 uM after 24 hrs by FACS analysis; assay type: functional; method in brief: as §3
[56] = system: MCF7; assay: Cell cycle arrest in human MCF7 cells assessed as accumulation at S phase at 10 uM after 24 hrs by FACS analysis; assay type: functional; method in brief: as §3
[57] = system: MCF7; assay: Cell cycle arrest in human MCF7 cells assessed as accumulation at G2/M phase at 10 uM after 24 hrs by FACS analysis; assay type: functional; method in brief: as §3
[58] = system: MCF7; assay: Cell cycle arrest in human MCF7 cells assessed as accumulation at G0 phase at 30 uM after 24 hrs by FACS analysis; assay type: functional
Method in brief: (§4)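 MCF-7 cells were treated at 30 µM for 24 h alongside a DMSO control. Fractions in G0, G1, S and G2/M phases were measured by FACS, and values are means of three experiments.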

[59] = system: MCF7; assay: Cell cycle arrest in human MCF7 cells assessed as accumulation at G1 phase at 30 uM after 24 hrs by FACS analysis; assay type: functional; method in brief: as §4
[60] = system: MCF7; assay: Cell cycle arrest in human MCF7 cells assessed as accumulation at S phase at 30 uM after 24 hrs by FACS analysis; assay type: functional; method in brief: as §4
[61] = system: MCF7; assay: Cell cycle arrest in human MCF7 cells assessed as accumulation at G2/M phase at 30 uM after 24 hrs by FACS analysis; assay type: functional; method in brief: as §4
[62] = system: MCF7; assay: Induction of apoptosis in human MCF7 cells assessed as decrease in procaspase 7 level at 30 uM after 24 hrs by Western blot analysis; assay type: functional, cell-based
Method in brief: (§5)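 MCF-7 breast carcinoma cells were exposed to 30 µM compound for 24 h, with CA-4 as positive control. Cell lysates were then immunoblotted with antibodies to procaspase-7 and cleavage-specific PARP, using β-actin as loading control.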

[63] = system: MCF7; assay: Induction of apoptosis in human MCF7 cells assessed as […] in PARP cleavage at 30 uM after 24 hrs by Western blot analysis; assay type: functional, cell-based; method in brief: as §5

- GI50 [2]: 2.04 µM
- GI50 [3]: 3.85 µM
- GI50 [7]: 2.6 µM
- GI50 [8]: 2.02 µM
- GI50 [9]: 3.39 µM
- GI50 [10]: 1.95 µM
- GI50 [11]: 2.36 µM
- GI50 [12]: 2.21 µM
- GI50 [13]: 1.51 µM
- GI50 [14]: 1.4 µM
- GI50 [15]: 2.73 µM
- GI50 [16]: 3.77 µM
- GI50 [18]: 2.29 µM
- GI50 [24]: 2.11 µM
- GI50 [26]: 1.35 µM
- GI50 [27]: 2.5 µM
- GI50 [33]: 2.52 µM
- GI50 [34]: 2.29 µM
- GI50 [35]: 5.19 µM
- GI50 [36]: 2.04 µM
- GI50 [37]: 4.11 µM
- GI50 [39]: 3.76 µM
- GI50 [40]: 1.55 µM
- GI50 [41]: 3.36 µM
- GI50 [43]: 2.78 µM
- GI50 [44]: 2.7 µM
- GI50 [48]: 2.14 µM
- GI50 [49]: 3.65 µM
- GI50 [50]: 1.85 µM
- GI50 [51]: 1.59 µM
SMILES: COc1cc(/C=C/C(=O)c2cccc(-n3cc(-c4ccccc4)[nH]c3=O)c2)ccc1O
- GI50 [1]: 1.67 µM
- GI50 [4]: 3.9 µM
- GI50 [5]: 1.48 µM
- GI50 [6]: 2.27 µM
- GI50 [17]: 1.61 µM
- GI50 [19]: 2.07 µM
- GI50 [20]: 3.04 µM
- GI50 [21]: 1.91 µM
- GI50 [22]: 2.96 µM
- GI50 [23]: 3.9 µM
- GI50 [25]: 1.68 µM
- GI50 [28]: 2.19 µM
- GI50 [29]: 2.27 µM
- GI50 [30]: 3.31 µM
- GI50 [31]: 5.29 µM
- GI50 [32]: 2.18 µM
- GI50 [38]: 2.92 µM
- GI50 [42]: 4.16 µM
- GI50 [45]: 1.88 µM
- GI50 [46]: 2.67 µM
- GI50 [47]: 2.61 µM
- GI50 [52]: 6.81 µM
- GI50 [53]: 2.01 µM
- Activity [54]: 11.17%
- Activity [55]: 25.85%
- Activity [56]: 14.13%
- Activity [57]: 48.85%
- Activity [58]: 40.05%
- Activity [59]: 49.91%
- Activity [60]: 2.41%
- Activity [61]: 7.63%
- Activity [62]: Active
- Activity [63]: Active
